In ChEMBL document CHEMBL4387708, “Enhancement of Benzothiazoles as Pteridine Reductase-1 Inhibitors for the Treatment of Trypanosomatidic Infections” (J Med Chem, 2019):
Values after ≈ are worked out from the molar mass of the structure shown.

Key:
[1] = AUC in BALB/c mouse at 20 mg/kg, po by LC-MS analysis; format: ADME, organism-based; conditions: in vivo
Procedure, shortened: (§1)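 Snapshot PK in healthy BALB/c mice. Free compound given in 8% DMSO at 1 mg/kg IV or 20 mg/kg per os; for the formulated arm it was solubilized with hydroxypropyl-β-cyclodextrin (50%) and given at 20 mg/kg per os. Plasma levels were quantified by LC-MS on a C18 column with triple-quadrupole ESI detection in positive ion mode.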

[2] = Thermodynamic solubility of the compound in phosphate buffered saline after 24 hrs by spectrophotometric method; format: physicochemical; conditions: read-out: Therm_solubility
Procedure, shortened: (§2)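 Over-saturated suspensions (theoretical maximum 100 µg/mL) in water, PBS, PBS + 10% DMSO or PBS + 50% DMSO were stirred at 1200 rpm for 24 h at 25 °C. They were filtered at 0.2 µm and diluted 1:1 with ACN. Concentration was quantified by UV using a molar extinction coefficient determined at 340 nm.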

Cytochrome P450 1A2 = biological target: T1, Cytochrome P450 1A2 (Homo sapiens, UniProt P05177); test: Inhibition of human CYP1A2 expressed in baculovirus infected insect cells using beetle D-luciferin as substrate preincubated for 30 mins followed by NADPH addition and measured after 30 mins by CYP450-Glo assay
T1 sequence (P05177 whole entry): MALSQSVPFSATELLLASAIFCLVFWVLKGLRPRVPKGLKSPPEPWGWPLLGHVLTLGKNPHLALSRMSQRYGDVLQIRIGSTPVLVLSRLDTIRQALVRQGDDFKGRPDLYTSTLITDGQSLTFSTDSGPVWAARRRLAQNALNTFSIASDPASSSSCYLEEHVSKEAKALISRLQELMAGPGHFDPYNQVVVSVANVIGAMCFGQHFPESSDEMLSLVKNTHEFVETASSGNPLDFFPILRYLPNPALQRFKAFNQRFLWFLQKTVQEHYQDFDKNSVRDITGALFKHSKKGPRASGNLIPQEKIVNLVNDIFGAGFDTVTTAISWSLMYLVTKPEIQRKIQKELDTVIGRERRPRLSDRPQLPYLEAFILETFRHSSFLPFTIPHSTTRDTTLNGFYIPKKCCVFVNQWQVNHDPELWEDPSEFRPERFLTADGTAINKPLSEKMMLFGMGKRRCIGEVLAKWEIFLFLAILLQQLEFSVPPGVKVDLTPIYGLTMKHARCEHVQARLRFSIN

[3] = Thermodynamic solubility of the compound in pure water after 24 hrs by spectrophotometric method; format: physicochemical; conditions: read-out: Therm_solubility; procedure, shortened: as §2
Pteridine reductase 1 = biological target: T2, Pteridine reductase 1 (Leishmania major, UniProt Q01782); test: Inhibition of Leishmania major pteridine reductase 1 using di-hydrobiopterine as substrate in presence of NADPH; conditions: read-out: IC50
T2 sequence (Q01782 whole entry): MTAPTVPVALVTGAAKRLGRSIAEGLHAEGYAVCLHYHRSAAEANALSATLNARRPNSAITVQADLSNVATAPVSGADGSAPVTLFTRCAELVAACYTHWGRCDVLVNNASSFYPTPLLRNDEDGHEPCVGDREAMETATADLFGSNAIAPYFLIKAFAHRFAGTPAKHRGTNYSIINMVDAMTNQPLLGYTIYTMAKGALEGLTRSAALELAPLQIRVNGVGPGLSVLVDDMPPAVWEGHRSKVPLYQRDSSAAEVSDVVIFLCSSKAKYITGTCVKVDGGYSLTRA
Procedure, shortened: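 Photometric PTR1 assay with NADPH and dihydrobiopterin substrate. H₄B formation is coupled non-enzymatically to cytochrome c reduction, read as signal increase at 550 nm.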

[4] = Cytotoxicity against human A549 cells after 48 hrs by Celltiter-glo assay; format: cell-based
[5] = Ratio of Cmax BALB/c mouse at 20 mg/kg, po co-formulated with hydroxypropyl-beta-cyclodextrin to EC50 for Trypanosoma brucei bloodstream forms; format: ADME, organism-based; conditions: in vivo
Trypanosoma brucei [6] = test: Inhibition of PTR1 in Trypanosoma brucei bloodstream forms assessed as potentiation of methotrexate-induced parasitic cell growth inhibition by measuring potentiation index at 10 uM measured after 72 hrs by resazurin-based fluorescence assay relative to control (methotrexate); format: functional
Procedure, shortened: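 Bloodstream-form T. brucei resazurin assay: 72 h at 37 °C, 5% CO₂, then fluorescence at ex 540/em 620 nm. Benzothiazole was tested at 10 μM alone and with 4 μM methotrexate. The index is the combination's activity divided by the sum of the activities of 10 μM benzothiazole and 4 μM methotrexate given separately.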

[7] = AUC in BALB/c mouse at 20 mg/kg, po co-formulated with hydroxypropyl-beta-cyclodextrin by LC-MS analysis; format: ADME, organism-based; conditions: in vivo; procedure, shortened: as §1
[8] = AUC in BALB/c mouse at 1 mg/kg, iv by LC-MS analysis; format: ADME, organism-based; conditions: in vivo; procedure, shortened: as §1
[9] = Selectivity ratio of IC50 for Leishmania major pteridine reductase 1 to IC50 for N-terminal His-tagged Trypanosoma brucei pteridine reductase 1
CYP2D6 = test: Selectivity index ratio of IC50 for CYP2D6 (unknown origin) to EC50 for growth inhibition of Trypanosoma brucei bloodstream forms; format: toxicity; conditions: read-out: Ratio IC50/EC50
Cytochrome P450 2C19 = Cytochrome P450 2C19 (Homo sapiens, UniProt P33261); test: Inhibition of human CYP2C19 expressed in baculovirus infected insect cells using beetle D-luciferin as substrate preincubated for 30 mins followed by NADPH addition and measured after 30 mins by CYP450-Glo assay
Trypanosoma brucei [10] = test: Growth inhibition of Trypanosoma brucei bloodstream forms at 10 uM measured after 72 hrs by resazurin-based fluorescence assay relative to control; format: organism-based; conditions: Trypanosoma brucei, read-out: GI
[11] = Half-life in BALB/c mouse at 20 mg/kg, po by LC-MS analysis; format: ADME, organism-based; conditions: in vivo; procedure, shortened: as §1
[12] = Clearance in BALB/c mouse at 20 mg/kg, po by LC-MS analysis; format: ADME, organism-based; conditions: in vivo; procedure, shortened: as §1
[13] = Cmax in BALB/c mouse at 20 mg/kg, po co-formulated with hydroxypropyl-beta-cyclodextrin by LC-MS analysis; format: ADME, organism-based; set-up: dose 20 mg/kg, route oral; conditions: in vivo; procedure, shortened: as §1
Trypanosoma brucei [14] = test: Growth inhibition of Trypanosoma brucei bloodstream forms measured after 72 hrs by resazurin-based fluorescence assay; format: organism-based
Procedure, shortened: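 Mid-log bloodstream-form T. brucei were seeded at a final 5 x 10^3/mL in supplemented HMI-9 with serial compound dilutions. Cultures ran 72 h at 37 °C, 5% CO₂, then 4 h more after resazurin. Fluorescence was read at ex 540/em 620 nm, and EC₅₀ was fitted by non-linear regression.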

Trypanosoma cruzi = test: Growth inhibition of trypomastigote form of Trypanosoma cruzi Y infected in human U2OS cells at 50 uM measured after 72 hrs by DRAQ5 DNA dye based confocal microscopic analysis relative to control; format: organism-based; conditions: Trypanosoma cruzi, Y, U2OS, read-out: GI
[15] = Clearance in BALB/c mouse at 20 mg/kg, po co-formulated with hydroxypropyl-beta-cyclodextrin by LC-MS analysis; format: ADME, organism-based; conditions: in vivo; procedure, shortened: as §1
[16] = Cytotoxicity against human U2OS cells assessed as reduction in cell number; format: cell-based

Sequence of Cytochrome P450 2C19 (P33261 whole entry): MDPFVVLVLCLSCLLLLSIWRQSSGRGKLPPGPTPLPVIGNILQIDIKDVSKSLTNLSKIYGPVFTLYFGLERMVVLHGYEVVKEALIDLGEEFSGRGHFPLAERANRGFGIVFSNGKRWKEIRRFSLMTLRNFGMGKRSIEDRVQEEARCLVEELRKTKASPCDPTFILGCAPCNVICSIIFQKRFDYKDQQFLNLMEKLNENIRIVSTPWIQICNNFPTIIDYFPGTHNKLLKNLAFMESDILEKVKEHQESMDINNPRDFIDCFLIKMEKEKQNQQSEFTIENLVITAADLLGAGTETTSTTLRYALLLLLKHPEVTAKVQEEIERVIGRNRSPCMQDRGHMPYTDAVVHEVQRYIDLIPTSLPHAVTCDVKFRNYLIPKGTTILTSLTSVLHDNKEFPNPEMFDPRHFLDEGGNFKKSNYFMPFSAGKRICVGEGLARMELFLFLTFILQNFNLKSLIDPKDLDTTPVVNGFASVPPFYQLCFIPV

AUC [1]: 4690 ng·h/mL
solubility thermodynamic at 24 h [2]: 10.9 µg/mL (≈ 38.6 µM)
IC50 (Cytochrome P450 1A2): > 25 µM
solubility thermodynamic at 24 h [3]: 13.1 µg/mL (≈ 46.3 µM)
IC50 (Pteridine reductase 1): 61.3 µM
Ratio [5]: 1.9
AUC [7]: 7930 ng·h/mL
AUC [8]: 1057 ng·h/mL
Ratio IC50 [9]: 2 to 100
IC50 (Cytochrome P450 2C19): > 25 µM
half-life [11]: 43.5 h
CL/F [12]: 68 mL/min/kg
Cmax [13]: 13 µM
EC50 (Trypanosoma brucei [14]): 7 µM
CL/F [15]: 41 mL/min/kg
SMILES: Nc1nc2ccc(C(=O)NCc3ccccc3)cc2s1
GI50 at 48 h [4]: > 25 µM
Ratio (Trypanosoma brucei [6]): 1.6
selectivity ratio (CYP2D6): > 10
inhibition at 10 µM (Trypanosoma brucei [10]): > 60%
inhibition at 50 µM (Trypanosoma cruzi): 51.3%
GI50 [16]: > 25 µM
